Each structure is given as a SMILES string.

The experiment is described as follows: Inhibition of yeast alpha-glucosidase using p-nitrophenyl a-D-glucopyranoside as substrate by spectrophotometry. Also on record: species or system Saccharomyces cerevisiae. The method, boiled down:
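Yeast enzyme at 1 U/mL with 0.01 M p-nitrophenyl α-D-glucopyranoside substrate, in 0.067 M KH₂PO₄–Na₂HPO₄ buffer, pH 6.8. Reaction run at 37 °C for 10 min and inhibition read spectrophotometrically. Method adapted with slight modification from a published procedure.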
The term IC50 denotes the point on the concentration scale where inhibition reaches its midpoint. Higher therefore signals weaker potency in that assay. `Oc1cc(O)c2c(c1)[C@H]1[C@H](c3ccc(O)c(O)c3)c3c(O)cc(O)cc3[C@H]1[C@@H]2c1ccc(O)c(O)c1` [CARAROSINOL D]: the IC50 was 79.1 µM.
The compound `OC[C@H]1NC[C@H](O)[C@@H](O)[C@@H]1O` [DUVOGLUSTAT] yielded an IC50 of 20.6 µM.
To `CC(=O)Oc1cc([C@H]2Oc3ccc(/C=C/c4cc(O)cc(O)c4)cc3O[C@@H]2c2cc(O)cc(O)c2)ccc1O` (racemic) belongs 69.3 µM; to `COc1cc([C@H]2Oc3c(O)cc(/C=C/c4cc(O)cc(O)c4)cc3[C@@H]2c2cc(O)cc(O)c2)ccc1O` (relative stereo), 3.04 µM.
Turning to `COc1cc(/C=C2/c3cc(O)cc(O)c3[C@H](c3ccc(O)c(OC)c3)[C@H]2c2cc(O)cc(O)c2)ccc1O` [GNETULIN], the IC50 amounted to 70.2 µM.
`Oc1cc(O)cc(/C=C/c2ccc3c(c2)O[C@H](c2cc(O)cc(O)c2)[C@@H](c2ccc(O)c(O)c2)O3)c1` [MAACKIN] registered an IC50 of 23.2 µM.
Compound `CC(=O)Oc1cc([C@@H]2c3c(O)cc(O)cc3[C@H]3[C@H](c4ccc(O)c(OC(C)=O)c4)c4c(O)cc(O)cc4[C@@H]23)ccc1O` returned an IC50 of 131 µM.
In the case of `Oc1cc(O)cc(/C=C/c2ccc(O)c(O)c2)c1` [PICEATANNOL] it was 34.3 µM; in that of `COc1cc([C@@H]2c3c(O)cc(O)cc3[C@H]3[C@H](c4ccc(O)c(O)c4)c4c(O)cc(O)cc4[C@@H]23)ccc1O` (racemic), 109 µM; in that of `Oc1cc(O)cc(/C=C/c2cc(O)c3c(c2)[C@H](c2cc(O)cc(O)c2)[C@@H](c2ccc(O)c(O)c2)O3)c1` (racemic), 1.13 µM.

Values taken from ChEMBL document CHEMBL1817615, “Dimerization of piceatannol by Momordica charantia peroxidase and α-glucosidase inhibitory activity of the biotransformation products” (Bioorg Med Chem, 2011).
